Results taken from ChEMBL document CHEMBL1806443, “Novel imidazo[4,5-b]pyridine and triaza-benzo[c]fluorene derivatives: synthesis, antiproliferative activity and DNA binding studies” (Eur J Med Chem, 2011).
Active and inactive are the calls of the source. The calls are words filed in the database; no cut-off is given here.

Tests used:
MIA PaCa-2 [1] = assay: Cell cycle arrest in human MIAPaCa2 cells assessed as accumulation at subG1 phase at 10 uM after 24 hrs by propidium iodide staining based flow cytometeric analysis (reference value: 48.7 +/- 0.7%); type: functional
MIA PaCa-2 [2] = assay: Cell cycle arrest in human MIAPaCa2 cells assessed as accumulation at G2/M phase at 1 uM after 48 hrs by propidium iodide staining based flow cytometeric analysis (reference value: 14.3 +/- 1.8%); type: functional
SW-620 [3] = assay: Cell cycle arrest in human SW620 cells assessed as accumulation at S phase at 1 uM after 48 hrs by propidium iodide staining based flow cytometeric analysis (reference value: 31.9 +/- 1%); type: functional
HEp-2 = assay: Antiproliferative activity against human Hep2 cells at 0.1 to 10 uM after 72 hrs by MTT assay; type: functional, cell-based
In short: (§1)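 Monolayer cells in DMEM with 10% FBS, 2 mM L-glutamine, penicillin and streptomycin at 37 °C, 5% CO2. Seeded at 3000-6000 cells/well by doubling time on day 0. Five 10-fold dilutions (0.01–100 µM) were added and incubated 72 h. MTT read-out, converted to percentage growth. IC50 by linear regression between bracketing concentrations. Quadruplicate points, three independent experiments, ANOVA/Tukey p<0.05.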

WI-38 = assay: Cytostatic activity against human WI38 cells at 1 to 10 uM after 72 hrs by MTT assay; type: ADME, cell-based; conditions: wi-38, 72 h
In short: (§2)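 Monolayers in DMEM with 10% FBS, 2 mM L-glutamine, penicillin and streptomycin (37 °C, 5% CO2) were seeded at 3000–6000 cells/well on day 0. Five 10-fold dilutions (0.01–100 µM) were added, followed by 72-h incubation and MTT read-out. Absorbances were converted to percentage growth by the NIH formulae. Each point was run in quadruplicate in three experiments; ANOVA with Tukey test.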

MIA PaCa-2 [4] = assay: Cell cycle arrest in human MIAPaCa2 cells assessed as accumulation at G1 phase at 10 uM after 48 hrs by propidium iodide staining based flow cytometeric analysis (reference value: 65.2 +/- 1.9%); type: functional
SK-BR-3 [5] = assay: Cytostatic activity against human SKBR3 cells at 1 to 10 uM after 72 hrs by MTT assay; type: functional, cell-based; in short: as §2
SW-620 [6] = assay: Cell cycle arrest in human SW620 cells assessed as accumulation at G2/M phase at 10 uM after 48 hrs by propidium iodide staining based flow cytometeric analysis (reference value: 16.1 +/- 0.9%); type: functional
Nucleic Acid [7] = assay: Binding affinity to calf thymus DNA assessed as fluorescence quenching at compound to DNA ratio of < 0.1 by fluorimetric titrations; type: nucleic-acid assay; conditions: Bos taurus
In short: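 Fluorimetric titration: portions of ct-DNA (sonicated, filtered, concentration as phosphate) added to compound in cacodylate buffer pH 7.0, I = 0.05 mol dm^-3. Emission 350–600 nm, sample absorbance <0.05 at excitation, mostly DNA excess (r < 0.1). Ks and n = [bound compound]/[DNA phosphate] by non-linear least-squares Scatchard fitting.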

SW-620 [8] = assay: Cytostatic activity against human SW620 cells at 1 to 10 uM after 72 hrs by MTT assay; type: functional, cell-based; in short: as §2
SK-BR-3 [9] = assay: Antiproliferative activity against human SKBR3 cells at 0.1 to 10 uM after 72 hrs by MTT assay; type: functional, cell-based; in short: as §1
SW-620 [10] = assay: Induction of apoptosis in human SW620 cells assessed as morphological changes after 24 to 48 hrs by microscopic analysis; type: functional, cell-based
In short: (§3)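 Cells were seeded at 3 × 10^4 per well and exposed 24 h later to 1, 5 or 10 µM for 24 and 48 h. Apoptotic morphology (cell shrinkage, chromatin condensation) was scored by inverted light microscopy at 200× magnification.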

MIA PaCa-2 [11] = assay: Cell cycle arrest in human MIAPaCa2 cells assessed as accumulation at G1 phase at 10 uM after 24 hrs by propidium iodide staining based flow cytometeric analysis (reference value: 51.2 +/- 2.7%); type: functional
MIA PaCa-2 [12] = assay: Cell cycle arrest in human MIAPaCa2 cells assessed as accumulation at G2/M phase at 10 uM after 48 hrs by propidium iodide staining based flow cytometeric analysis (reference value: 14.3 +/- 1.8%); type: functional
MIA PaCa-2 [13] = assay: Cell cycle arrest in human MIAPaCa2 cells assessed as accumulation at S phase at 10 uM after 24 hrs by propidium iodide staining based flow cytometeric analysis (reference value: 29.2 +/- 4.2%); type: functional
HeLa = assay: Antiproliferative activity against human HeLa cells after 72 hrs by MTT assay; type: functional, cell-based; conditions: Homo sapiens, HeLa, 72 h; in short: as §1
MIA PaCa-2 [14] = assay: Induction of apoptosis in human MIAPaCa2 cells assessed as morphological change after 24 to 48 hrs by microscopic analysis; type: functional, cell-based; in short: as §3
MCF7 [15] = assay: Antiproliferative activity against human MCF7 cells after 72 hrs by MTT assay; type: functional, cell-based; conditions: Homo sapiens, MCF7, 72 h; in short: as §1
MIA PaCa-2 [16] = assay: Cell cycle arrest in human MIAPaCa2 cells assessed as accumulation at G2/M phase at 10 uM after 24 hrs by propidium iodide staining based flow cytometeric analysis (reference value: 19.5 +/- 3.9%); type: functional
MIA PaCa-2 [17] = assay: Antiproliferative activity against human MIAPaCa2 cells at 0.1 to 10 uM after 72 hrs by MTT assay; type: functional, cell-based; in short: as §1
SW-620 [18] = assay: Cell cycle arrest in human SW620 cells assessed as accumulation at subG1 phase at 10 uM after 24 hrs by propidium iodide staining based flow cytometeric analysis (reference value: 18 +/- 1%); type: functional
In short: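 Cells seeded at 3 × 10^4 per well and treated 24 h later with 1, 5 or 10 µM for 24 and 48 h. Adherent and floating cells were pooled, washed in PBS and fixed in 70% ethanol. They were then stained with propidium iodide 10 µg/mL plus RNase A 0.2 µg/mL. Flow cytometry counted 10000 events; each point was run in triplicate; significance was taken at p < 0.05.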

MIA PaCa-2 [19] = assay: Cell cycle arrest in human MIAPaCa2 cells assessed as accumulation at G1 phase at 5 uM after 24 hrs by propidium iodide staining based flow cytometeric analysis (reference value: 51.2 +/- 2.7%); type: functional
MIA PaCa-2 [20] = assay: Cell cycle arrest in human MIAPaCa2 cells assessed as accumulation at S phase at 5 uM after 48 hrs by propidium iodide staining based flow cytometeric analysis (reference value: 20.5 +/- 0.2%); type: functional
Nucleic Acid [21] = assay: Binding affinity to calf thymus DNA assessed as change in melting temperature at compound to polynucleotide ratio of 0.5 by UV-VIS spectroscopic analysis; type: nucleic-acid assay; conditions: Bos taurus
In short: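 ct-DNA alone or with compound at set r = [compound]/[polynucleotide], in cacodylate buffer pH 7.0, I = 0.05 mol dm^-3. Absorbance at 260 nm followed against temperature, ligand absorbance subtracted, curves normalized. Tm is the transition midpoint, from the first-derivative maximum or by tangent method. ΔTm = Tm(complex) − Tm(free DNA), mean of ≥2 runs, error ±0.5 °C.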

MIA PaCa-2 [22] = assay: Cell cycle arrest in human MIAPaCa2 cells assessed as accumulation at subG1 phase at 1 uM after 48 hrs by propidium iodide staining based flow cytometeric analysis (reference value: 46.8 +/- 0.7%); type: functional
MCF7 [23] = assay: Antiproliferative activity against human MCF7 cells at 0.1 to 10 uM after 72 hrs by MTT assay; type: functional, cell-based; in short: as §1
MCF7 [24] = assay: Cytostatic activity against human MCF7 cells at 1 to 10 uM after 72 hrs by MTT assay; type: functional, cell-based; in short: as §2

**Q.** Which Activity (MIA PaCa-2 [1]) does the source give for `Cl.c1cnc2nc3ccc4ccc(C5=NCCN5)cc4n3c2c1` here?
**A.** 50.2%

**Q.** What about the Activity (MIA PaCa-2 [2]) of the same compound?
**A.** 23%

**Q.** What about the Activity (SW-620 [3]) of the same compound?
**A.** 45.4%

**Q.** And the Activity (HEp-2)?
**A.** Active

**Q.** And the Activity (WI-38)?
**A.** Toxic

**Q.** And the Activity (MIA PaCa-2 [4])?
**A.** 26.1%

**Q.** And the Activity (SK-BR-3 [5])?
**A.** Active

**Q.** What about the Activity (SW-620 [6]) of the same compound?
**A.** 18.2%

**Q.** What about the Activity (Nucleic Acid [7]) of the same compound?
**A.** Active

**Q.** And the Activity (SW-620 [8])?
**A.** Active

**Q.** What about the Activity (SK-BR-3 [9]) of the same compound?
**A.** Active

**Q.** What about the Activity (SW-620 [10]) of the same compound?
**A.** Dose-dependent effect

**Q.** What about the Activity (MIA PaCa-2 [11]) of the same compound?
**A.** 52.4%

**Q.** And the Activity (MIA PaCa-2 [12])?
**A.** 16.9%

**Q.** And the Activity (MIA PaCa-2 [13])?
**A.** 29.3%

**Q.** And the IC50 (HeLa)?
**A.** 0.41 µM

**Q.** And the Activity (MIA PaCa-2 [14])?
**A.** Dose-dependent effect

**Q.** And the IC50 (MCF7 [15])?
**A.** 6.54 µM

**Q.** And the Activity (MIA PaCa-2 [16])?
**A.** 18.3%

**Q.** And the Activity (MIA PaCa-2 [17])?
**A.** Active

**Q.** And the Activity (SW-620 [18])?
**A.** 20.1%

**Q.** What about the Activity (MIA PaCa-2 [19]) of the same compound?
**A.** 22.4%

**Q.** And the Activity (MIA PaCa-2 [20])?
**A.** 36.8%

**Q.** What about the ΔTm (Nucleic Acid [21]) of the same compound?
**A.** 8.4 °C

**Q.** What about the Activity (MIA PaCa-2 [22]) of the same compound?
**A.** 33.8%

**Q.** What about the Activity (MCF7 [23]) of the same compound?
**A.** Active

**Q.** And the Activity (MCF7 [24])?
**A.** Active
